The values below come from paper PMC12694607 (RSC Chemical Biology, 2025).

A short description of this data set: Dynamic light scattering. It counts as physicochemical. The conditions noted are these: PBS with 1% DMSO. An outline of the steps: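 Salicylaldehyde-tagged peptide and its alkyne precursor were dissolved in DMSO at several concentrations, then diluted 1:100 into PBS. Final samples were 5 µM, 125 nM and 10 nM in PBS (+1% DMSO). Aggregation was assessed by dynamic light scattering.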

Structures are written as SMILES. In brackets after ≈: the same amount, converted by molar mass. Non-standard residues stand in square brackets, D forms with d. Residues, ends and D or L forms follow the SMILES beside them. *: point of attachment. FITC = O=C1OC2(c3ccc(O)cc3Oc3cc(O)ccc32)c2ccc(NC(=S)*)cc21; Pra = C#CC[C@H](N)C(=O)O; βAla = NCCC(=O)O

The molecule `C#CC[C@H](NC(=O)[C@H](Cc1ccccc1)NC(=O)CCNC(=S)Nc1ccc2c(c1)C(=O)OC21c2ccc(O)cc2Oc2cc(O)ccc21)C(=O)N[C@@H](C)C(=O)N[C@@H](CC(C)C)C(=O)N[C@@H](CC(=O)O)C(=O)N[C@@H](Cc1c[nH]c2ccccc12)C(=O)N[C@@H](CO)C(=O)N[C@@H](Cc1c[nH]c2ccccc12)C(=O)N[C@@H](CC(C)C)C(=O)N[C@@H](CCC(N)=O)C(=O)N[C@H](C(=O)N[C@@H](CCC(=O)O)C(N)=O)[C@@H](C)O` [Compound 6] ({FITC-βAla}-F[Pra]ALDWSWLQTE-NH2) gave a solubility (kinetic) of 0.125 µM (≈ 0.244 µg/mL).

By solubility (kinetic) is commonly meant solubility judged after dilution from a stock solution rather than from solid.
